Assay results taken from ChEMBL document CHEMBL1123835, “Synthesis and biological properties of actinomycin D chromophoric analogues substituted at the 7-carbon with aziridine and aminopropoxy functions” (1987).
Values after ≈ are worked out from the molar mass of the structure shown. *1 amine or outer side, *2 acyl side, *3 side chain or, on linkers, in order; H or OH if unused. Where a SMILES comes first, the peptide text is derived from it. Bridges are numbered along the chain shown (N, C = ends). Roman numbers before positions name the chains, in order. [ ]: non-standard residue; d: D form. Actinocin(1to9) = Cc1c2oc3c(C)ccc(C(=O)[*:2])c3nc-2c(C(=O)[*:1])c(N)c1=O; NMeV = CN[C@H](C(=O)O)C(C)C; Sar = CNCC(=O)O

How the values were obtained:
[1] = Compound was evaluated for the elevation in temperature (degrees Celsius) for thermal denaturation of DNA.
In short: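 Calf-thymus DNA at 5.2 × 10^-5 M with drug at 2.5 × 10^-5 M in 0.01 M phosphate buffer (pH 7) with 10^-5 M EDTA. Thermal denaturation curves were recorded on a thermoprogrammed spectrophotometer with a quartz cell. ΔTm = Tm of DNA–drug complex minus Tm of DNA, with melting in the 67-85 °C range.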

B16 = experiment: compound was evaluated in vitro for growth inhibition of B16 (Murine melanoma cell line) cell; assay type: functional; conditions: Mus musculus, read-out: ID50 (the source's name)
In short: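 Murine B16 melanoma cells were grown as a monolayer culture in log-phase growth. Compounds were dissolved in Me2SO/saline, with under 1% Me2SO in the final growth medium. ID50 (ng/mL) is the concentration giving 50% growth inhibition after 48 h, averaged over three experiments.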

CCRF-CEM = experiment: In vitro growth inhibition of CCRF-CEM (Human leukemic lymphoblastic) cell; assay type: functional; conditions: read-out: ID50 (the source's name)
In short: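 Human CCRF-CEM lymphoblastic leukemia cells were grown in continuous spinner (suspension) culture in log phase. Compounds were dissolved in Me2SO/saline, with under 1% Me2SO in the final medium. ID50 (ng/mL) is the concentration giving 50% growth inhibition at 48 h, averaged over three experiments.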

[2] = Compound was evaluated for the elevation in temperature (degrees Centigrade) for thermal denaturation of DNA

Change in Tm [1] | IC50 (B16) [mg/L] | IC50 (CCRF-CEM) [mg/L] | SMILES | Change in Tm [2]
8 | 0.0033 (≈ 0.00263 µM) | 0.013 (≈ 0.0104 µM) | Cc1c2oc3c(C)ccc(C(=O)N[C@@H]4C(=O)N[C@H](C(C)C)C(=O)N5CCC[C@H]5C(=O)N(C)CC(=O)N(C)[C@@H](C(C)C)C(=O)O[C@@H]4C)c3nc-2c(C(=O)N[C@@H]2C(=O)N[C@H](C(C)C)C(=O)N3CCC[C@H]3C(=O)N(C)CC(=O)N(C)[C@@H](C(C)C)C(=O)O[C@@H]2C)c(N)c1=O [DACTINOMYCIN] (I: T[dV]P[Sar][NMeV] / II: T[dV]P[Sar][NMeV]; ester I:1-I:C, II:1-II:C; linker I:N-II:N via Actinocin(1to9)) | 
6.8 | > 1 | > 0.75 | C=CCOc1cc(C(=O)NC2C(=O)N[C@H](C(C)C)C(=O)N3CCC[C@H]3C(=O)N(C)CC(=O)N(C)[C@@H](C(C)C)C(=O)O[C@H]2C)c2nc3c(C(=O)NC4C(=O)N[C@H](C(C)C)C(=O)N5CCC[C@H]5C(=O)N(C)CC(=O)N(C)[C@@H](C(C)C)C(=O)O[C@H]4C)c(N)c(=O)c(C)c-3oc2c1C (some centres not stated) | 
4.8 | 0.055 (≈ 0.0414 µM) | 0.06 (≈ 0.0452 µM) | Cc1c2oc3c(C)c(OCC(C)N)cc(C(=O)NC4C(=O)N[C@H](C(C)C)C(=O)N5CCC[C@H]5C(=O)N(C)CC(=O)N(C)[C@@H](C(C)C)C(=O)O[C@H]4C)c3nc-2c(C(=O)NC2C(=O)N[C@H](C(C)C)C(=O)N3CCC[C@H]3C(=O)N(C)CC(=O)N(C)[C@@H](C(C)C)C(=O)O[C@H]2C)c(N)c1=O (some centres not stated) | 

SMILES | Change in Tm [1] | IC50 (B16) [mg/L] | IC50 (CCRF-CEM) [mg/L] | Change in Tm [2]
Cc1c2oc3c(C)c(OCC4CN4)cc(C(=O)NC4C(=O)N[C@H](C(C)C)C(=O)N5CCC[C@H]5C(=O)N(C)CC(=O)N(C)[C@@H](C(C)C)C(=O)O[C@H]4C)c3nc-2c(C(=O)NC2C(=O)N[C@H](C(C)C)C(=O)N3CCC[C@H]3C(=O)N(C)CC(=O)N(C)[C@@H](C(C)C)C(=O)O[C@H]2C)c(N)c1=O (some centres not stated) |  | 0.11 (≈ 0.0829 µM) | 0.076 (≈ 0.0573 µM) | 2.8
